In all, about 30,000 compounds went through this assay and about 80 (0.3%) were called active.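 The calls were made as follows: active = mutant and wild-type yeast strains alike exhibit over 30% growth inhibition; inconclusive = a strain exceeds 50% while the second remains under 30%; inactive = the rest.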 The list comes from a sample in which actives are over-represented; it also holds similar structures and randomly drawn compounds.
Test: yeast growth toxicity, wild-type and mutant, primary screen, cytotoxicity control for eIF2B function restoration project, wild-type and eIF2Bepsilon R284H mutant, A595 (AID 685);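 also: 0% = untreated cell controls and 100% = YPD media blanks without cells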
Details: A595 turbidity, 16 h, stronger effect = higher value, screened at 25 µM (by protocol)
Method in brief: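 Incubation: 16 h growth with compound, 30 °C; Material: S. cerevisiae wild-type or eIF2Bepsilon-R284H mutant strain; Signal: turbidity measured as absorbance at 595 nm; Medium: YPD yeast growth medium; Measure: growth inhibition (%) versus cell controls and blanks; Doses: 25 µM single dose.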

[1] = S. cerevisiae eIF2Bepsilon-R284H mutant growth

| Compound | growth inhibition [1] [%] | growth inhibition (S. cerevisiae wild-type growth) |
| --- | --- | --- |
| C=CCc1ccc(OCCOc2cccc(/C=N/n3cnnc3)c2)c(OC)c1 | -40.9 | 5% (inactive) |
| CCCCN(CC)CCNC(=O)c1[nH]c(C)c(C(C)=O)c1C | 17.6 | 11.2% (inactive) |
| Cc1cccc(S(=O)(=O)CC(=O)Nc2nc(-c3ccccc3)cs2)c1 | 10 | 3.33% (inactive) |
| O=C(Cn1cnc2ccccc2c1=O)NCC1COc2ccccc2O1 (stereo not given) | 10.9 | 3.57% (inactive) |
| COc1cccc(N2CC(C(=O)Nc3c(C)cccc3C)CC2=O)c1 (stereo not given) | -17.4 | -10.6% (inactive) |
| CCc1cc(Br)ccc1NC(=O)C1CCCO1 (stereo not given) | 18.5 | -7.78% (inactive) |
| CCCCc1nnc(NC(=O)CSc2nc(C)cc(=O)[nH]2)s1 | 20 | 14.6% (inactive) |
| CCc1ccc(NC(=O)CN2C(=O)CSC2=O)cc1 | -8.82 | 5% (inactive) |
| CC(=O)OC(C(=O)NC1CCCCC1)c1ccccc1 (stereo not given) | 0 | 11% (inactive) |
| COCCCNC(=O)COc1cc(C)c(Cl)c(C)c1 | -13.6 | 8.44% (inactive) |
| CC(C)(C)NC(=O)CN(Cc1cccs1)C(=O)CNS(=O)(=O)c1ccccc1 | 14.1 | 11.6% (inactive) |
| CCC(=NC1CC(C)(C)NC(C)(C)C1)C1=C(O)CC(C)(C)CC1=O | 14.8 | 23.3% (inactive) |
| COc1ccc2oc(C)c(NC(C)=O)c2c1 | -6.67 | 17.6% (inactive) |
| O=C(N/N=C/c1ccc(O)cc1)/C(=C/c1ccc([N+](=O)[O-])cc1)NC(=O)c1ccccc1 | 15 | 5% (inactive) |
| CCCCNC(=O)OC(C)CNC(=O)OC (stereo not given) | 15 | 15.4% (inactive) |
| CC(C)=C1SC(N2CCN(c3cccc(C)c3)CC2)=NC1=O | 16.2 | 11.8% (inactive) |
| CC/S(CC1CC1(Cl)Cl)=N\S(=O)(=O)c1ccc(C)cc1 (stereo not given) | 25.5 | 20.7% (inactive) |
| O=C(NCC1CCC(C(=O)O)CC1)OCc1ccccc1 (stereo not given) | 0 | -12.5% (inactive) |
| CC(=NCc1ccco1)c1c(C(F)(F)F)[nH]n(-c2nc3ccccc3s2)c1=O | 7.61 | 34.2% (inactive) |
| CCOC(=O)CSc1nc2ccc(C)cc2[nH]1 | 0 | -5.43% (inactive) |

| Compound | growth inhibition [1] [%] | growth inhibition (S. cerevisiae wild-type growth) |
| --- | --- | --- |
| Cc1ccc(S(=O)(=O)Oc2ccc(/C=N/NC(=O)c3c(Cl)cnn3C)cc2)cc1 | 0 | 11.2% (inactive) |
| COc1ccc(N2CCN(Cc3ccc(Br)s3)CC2)cc1 | 10 | 16.1% (inactive) |
| CC(C)(CNC(=O)c1cc(=O)[nH]c2ccccc12)N1CCOCC1 | -23.8 | -1.08% (inactive) |
| Cc1ccc(C(=O)N2CCCC2)c(F)c1F | 20 | 0.21% (inactive) |
| CCOC(=O)c1ccc(N2C(=O)CC(Sc3nc(O)c(CC)c(=O)[nH]3)C2=O)cc1 (stereo not given) | 0 | -8% (inactive) |
| CS(=O)(=O)N1CCN(c2cccc(Cl)n2)CC1 | 18.9 | -6.15% (inactive) |
| CCC(O)CNc1nc(-n2nc(C)cc2C)nc2sc3c(c12)CC(C)(C)OC3 (stereo not given) | -4.55 | 4.83% (inactive) |
| COC(=O)c1sc(=S)n(-c2ccc(Cl)cc2)c1C | 14.5 | 9.64% (inactive) |
| COc1cc(C)c(C(C)C)cc1S(=O)(=O)n1ccnc1 | -20 | -17% (inactive) |
| COc1ccc(CN(Cc2ccco2)S(=O)(=O)c2ccc(S(=O)(=O)N3CCCC3)cc2)cc1 | -2.56 | 16.6% (inactive) |
| O=C(CCc1ccccc1)NCc1cccnc1 | 4.55 | -12.1% (inactive) |
| CCN(CC)C(=O)CSc1ncnc2c1cnn2-c1ccccc1 | -12.9 | 1.3% (inactive) |
| COC(=O)c1ccc(/C=N\n2c(C)nnc2C)cc1 | -3.85 | -0.22% (inactive) |
| CCC(c1nnnn1C1CCCC1)N1CCN(C(=O)c2ccco2)CC1 (stereo not given) | -13.6 | -4.24% (inactive) |
| O=C(C1CCC(C(=O)N2CCCC2)CC1)N1CCCC1 (stereo not given) | -12.9 | -0.38% (inactive) |
| CS(=O)(=O)Nc1ccc(C(=O)N2CCCC2)cc1 | 11.6 | 38.3% (inactive) |
| C=CCNC(=O)c1ccc(C)c(Br)c1 | 0 | 6.76% (inactive) |
| COC(=O)/C(NC(C)=O)=C(\C)c1ccc(Cl)cc1 | -32.3 | 8.3% (inactive) |
| CCOC(=O)c1cc2c(ccn2C)n1CC(=O)N1CCC(C)CC1 | 4.55 | -20.7% (inactive) |
| N#Cc1c(/N=C/N2CCCC2)oc(-c2ccccc2)c1-c1ccccc1 | 7.69 | -15.7% (inactive) |

Reference: PubChem BioAssay AID685 (PCMD, 2007)
